Laboratory results: ChEMBL document CHEMBL3352272, “Discovery of 2-[5-(4-Fluorophenylcarbamoyl)pyridin-2-ylsulfanylmethyl]phenylboronic Acid (SX-517): Noncompetitive Boronic Acid Antagonist of CXCR1 and CXCR2” (J Med Chem, 2014)
Calls of active or inactive are those of the source. No cut-off for these calls is given here.

Key:
[1] = target: T1, C-X-C chemokine receptor type 2 (Homo sapiens, UniProt P25025); assay: Antagonist activity at CXCR2 in human PMNs assessed as inhibition of CXCL1-induced intracellular Ca2+ release by fluorescence based calcium flux assay; assay type: functional, cell-based
T1 sequence (P25025 whole entry): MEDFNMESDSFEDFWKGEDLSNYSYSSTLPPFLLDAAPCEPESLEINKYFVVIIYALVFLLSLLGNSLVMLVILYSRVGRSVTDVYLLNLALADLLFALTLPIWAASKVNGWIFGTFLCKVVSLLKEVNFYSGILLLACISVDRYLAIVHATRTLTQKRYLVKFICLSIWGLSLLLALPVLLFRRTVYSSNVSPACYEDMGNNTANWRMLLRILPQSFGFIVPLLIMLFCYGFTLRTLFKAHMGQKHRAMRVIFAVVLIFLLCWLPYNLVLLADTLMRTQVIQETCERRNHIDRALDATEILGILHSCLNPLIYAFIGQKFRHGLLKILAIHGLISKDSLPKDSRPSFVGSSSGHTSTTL

[2] = target: Interleukin-8 receptors, CXCR1/CXCR2 (Homo sapiens) (UniProt P25025+P25024); assay: Antagonist activity at CXCR1/CXCR2 in human PMNs assessed as inhibition of CXCL8-induced intracellular Ca2+ release at 1 uM by fluorescence based calcium flux assay; assay type: functional, cell-based
How it was run: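 Dye-loaded hPMNs were preincubated with compound or 1% DMSO at 37 °C for 30 min, then resuspended in HBSS+ with compound re-added. […] Fluorescence (ex 485/em 525) was read every 5 s for 240–500 s at room temperature, and the max–min response was expressed as % of the DMSO control.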

[3] = target: T2, C-X-C chemokine receptor type 2 (Homo sapiens) (UniProt P25025); assay: Antagonist activity at human CXCR2 expressed in HEK293 cells assessed as reduction in CXCL8-induced ERK1/2 phosphorylation at 10 uM after 30 mins by Western blotting method; assay type: cell-based
T2 sequence (whole entry): T1 sequence (P25025 whole entry)
How it was run: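 Cells were lysed at 0, 5, 15 and 30 min. About 50 μg of protein was run on 10% SDS-PAGE, blotted, and probed for phospho-ERK1/2 and total ERK1/2 with an HRP secondary.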

[4] = target: T1, C-X-C chemokine receptor type 2; assay: Antagonist activity at human CXCR2 expressed in HEK293 cells assessed as inhibition of CXCL8-induced intracellular Ca2+ release by fluorescence based calcium flux assay; assay type: functional, cell-based
[5] = target: Platelet-activating factor receptor (Homo sapiens, UniProt P25105); assay: Antagonist activity at platelet-activating factor receptor in human PMNs assessed as inhibition of PAF-induced intracellular Ca2+ release by fluorescence based calcium flux assay; assay type: functional, cell-based
Platelet-activating factor receptor, sequence (P25105 whole entry): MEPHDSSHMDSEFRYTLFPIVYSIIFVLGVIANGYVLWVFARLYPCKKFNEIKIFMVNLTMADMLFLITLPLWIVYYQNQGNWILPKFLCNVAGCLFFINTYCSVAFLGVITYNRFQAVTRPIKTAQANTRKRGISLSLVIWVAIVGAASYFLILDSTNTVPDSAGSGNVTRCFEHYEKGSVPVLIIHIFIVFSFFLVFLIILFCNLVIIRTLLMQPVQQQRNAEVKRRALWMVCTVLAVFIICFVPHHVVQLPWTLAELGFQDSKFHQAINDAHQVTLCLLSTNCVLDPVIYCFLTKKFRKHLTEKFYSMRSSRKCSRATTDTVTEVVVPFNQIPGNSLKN

[6] = target: T2, C-X-C chemokine receptor type 2 (Homo sapiens); assay: Effect on cell surface expression of human CXCR2 expressed in HEK293 cell […] at 10 uM incubated for 60 mins by FACS method; assay type: cell-based
How it was run: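 Stably CXCR2-expressing HEK293 cells were pretreated with 10 μM compound or 1% DMSO for 60 min. They were stained with PE-conjugated anti-human CXCR2 mAb (1:100) at 4 °C for 60 min, fixed in 2% formaldehyde and analysed by flow cytometry. Non-expressing HEK293 cells served as the negative control.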

[7] = target: T2, C-X-C chemokine receptor type 2 (Homo sapiens); assay: Displacement of [125I]CXCL8 from human CXCR2 expressed in HEK293 cell membranes up to 10 uM by liquid scintillation counting method
How it was run: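 After 1 h at room temperature, membranes were filtered and counted by scintillation. Results were expressed as % of control specific binding.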

[8] = target: T3, C5a anaphylatoxin chemotactic receptor 1 (Homo sapiens, UniProt P21730); assay: Antagonist activity at C5a receptor in human PMNs assessed as inhibition of C5a-induced intracellular Ca2+ release by fluorescence based calcium flux assay; assay type: functional, cell-based
T3 sequence (P21730 whole entry): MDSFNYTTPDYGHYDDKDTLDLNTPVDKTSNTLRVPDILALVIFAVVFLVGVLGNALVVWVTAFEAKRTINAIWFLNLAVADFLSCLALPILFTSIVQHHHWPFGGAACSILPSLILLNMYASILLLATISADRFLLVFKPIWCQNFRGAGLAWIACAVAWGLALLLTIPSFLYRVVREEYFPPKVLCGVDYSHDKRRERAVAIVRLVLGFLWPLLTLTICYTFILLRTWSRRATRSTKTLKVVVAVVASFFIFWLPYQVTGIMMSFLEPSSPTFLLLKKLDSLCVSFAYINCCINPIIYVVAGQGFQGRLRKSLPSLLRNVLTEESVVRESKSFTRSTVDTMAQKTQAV

[9] = target: T1, C-X-C chemokine receptor type 2; assay: Antagonist activity at human CXCR2 expressed in HEK293 cells assessed as inhibition of […]-induced [35S]GTPgammaS binding after 60 mins; assay type: functional, cell-based
How it was run: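 HEK293 cells stably expressing human CXCR2 were pretreated with compound, then lysed (5 mM Tris-HCl pH 7.5, EDTA, EGTA) and membranes spun at 30000g. […] Nonspecific binding was taken with 10 μM GTPγS. IC50 came from nonlinear regression.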

[10] = target: T4, Interleukin-8 receptors, CXCR1/CXCR2 (Homo sapiens, UniProt P25025+P25024); assay: Antagonist activity at CXCR1/CXCR2 in human PMNs assessed as inhibition of CXCL8-induced intracellular Ca2+ release by fluorescence based calcium flux assay; assay type: functional, cell-based
T4 sequence (P25025 whole entry): T1 sequence (P25025 whole entry)
T4 sequence (P25024 whole entry): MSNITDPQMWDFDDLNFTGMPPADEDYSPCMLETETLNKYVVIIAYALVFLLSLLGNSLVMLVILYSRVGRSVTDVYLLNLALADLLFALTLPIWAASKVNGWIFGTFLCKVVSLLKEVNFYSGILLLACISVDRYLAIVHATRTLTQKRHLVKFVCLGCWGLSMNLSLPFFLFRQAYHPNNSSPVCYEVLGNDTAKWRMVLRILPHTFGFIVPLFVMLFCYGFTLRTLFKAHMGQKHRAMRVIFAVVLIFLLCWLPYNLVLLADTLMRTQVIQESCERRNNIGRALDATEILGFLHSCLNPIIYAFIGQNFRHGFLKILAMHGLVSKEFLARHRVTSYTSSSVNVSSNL

[11] = target: T5, C-X-C chemokine receptor type 1 (Homo sapiens, UniProt P25024); assay: Antagonist activity at human CXCR1 expressed in HEK293 cells assessed as inhibition of CXCL8-induced intracellular Ca2+ release by fluorescence based calcium flux assay; assay type: functional, cell-based
T5 sequence (P25024 whole entry): T4 sequence (P25024 whole entry)
How it was run: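 HEK293 cells were stably transfected with human CXCR1, with a pooled polyclonal line selected in 800 μg/mL G418. […] Fluorescence was read at ex 485/em 525, and max–min was taken as % of control.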

Mus musculus = assay: Antiinflammatory activity in CD1 Swiss mouse air pouch model of inflammation assessed as reduction in total cell count in inflammatory infiltrate at 0.2 mg/kg, iv dosed 3 hrs before carrageenan challenge and measured 4 hrs post carrageenan challenge by trypan blue staining based hemocytometry; assay type: functional, organism-based; parameters: dose 0.2 mg/kg
How it was run: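 Male CD1 Swiss mice aged 10–15 weeks received a 2 mL subcutaneous dorsal air injection, reinflated with 1.5 mL the next day. Compound in 20:20:80 PEG400:DMF:saline, or vehicle, was given iv by tail vein (n=5 per group). After 3 h, 1 mL of 2% carrageenan in PBS, or PBS, was injected into the pouch. After 4 h, pouch fluid plus a 2 mL PBS wash was collected, and trypan blue-stained cells were counted by hemocytometer. Statistics used Student's t-test.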

fMet-Leu-Phe receptor = target: T6, fMet-Leu-Phe receptor (Homo sapiens, UniProt P21462); assay: Antagonist activity at fMLF receptor in human PMNs assessed as inhibition of fMLF-induced intracellular Ca2+ release by fluorescence based calcium flux assay; assay type: functional, cell-based
T6 sequence (P21462 whole entry): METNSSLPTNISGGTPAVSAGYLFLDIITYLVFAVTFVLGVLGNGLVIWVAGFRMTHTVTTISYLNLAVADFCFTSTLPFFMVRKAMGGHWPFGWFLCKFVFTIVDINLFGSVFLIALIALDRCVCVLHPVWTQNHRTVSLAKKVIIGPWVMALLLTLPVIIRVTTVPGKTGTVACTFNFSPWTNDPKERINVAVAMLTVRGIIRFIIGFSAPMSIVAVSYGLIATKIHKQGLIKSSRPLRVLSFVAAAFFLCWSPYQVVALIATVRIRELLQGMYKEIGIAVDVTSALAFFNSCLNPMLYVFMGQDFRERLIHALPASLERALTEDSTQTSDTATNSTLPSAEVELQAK

| SMILES | IC50 [1] | other results |
| --- | --- | --- |
| O=C(c1ccc(SCc2ccccc2B(O)O)nc1)N(CC1CCCCN1)c1ccc(F)cc1 (stereo unspecified) | > 5 µM | – |
| O=C(Nc1ccc(F)cc1)c1ccc(SCc2ccc(-n3cccc3)cc2)nc1 | > 10 µM | – |
| O=C(Nc1ccc(F)cc1)c1ccc(SCc2cccc(OC(F)(F)F)c2)nc1 | > 10 µM | – |
| O=C(Nc1ccc(F)cc1)c1ccc(SCc2cccc(-n3cccc3)c2)nc1 | > 10 µM | – |
| O=C(Nc1ccc(F)cc1)c1ccc(SC2CCOC2=O)nc1 (stereo unspecified) | > 5 µM | – |
| O=C(Nc1ccc(F)cc1)c1ccc(SCC2CCCCO2)nc1 (stereo unspecified) | > 5 µM | – |
| Cc1nc(-c2ccc(CSc3ccc(C(=O)Nc4ccc(F)cc4)cn3)cc2)no1 | > 5 µM | – |
| O=C(O)c1ccc(NC(=O)c2ccc(SCc3ccccc3B(O)O)nc2)cc1 | > 10 µM | – |
| Cc1nc(-c2ccccc2)sc1CSc1ccc(C(=O)Nc2ccc(F)cc2)cn1 | > 5 µM | – |
| O=C(Nc1ccc(F)cc1)c1ccc(SCc2ccc(-n3cccn3)cc2)nc1 | > 10 µM | – |
| Cc1nc(-c2cccc(CSc3ccc(C(=O)Nc4ccc(F)cc4)cn3)c2)cs1 | > 5 µM | – |
| O=C(O)CSc1ccc(C(=O)Nc2ccc(F)cc2)cn1 | > 5 µM | – |
| Cc1nc(-c2ccc(CSc3ccc(C(=O)Nc4ccc(F)cc4)cn3)cc2)cs1 | > 10 µM | – |
| O=C(Nc1ccc(F)cc1)c1ccc(SCc2ccncc2)nc1 | > 5 µM | – |
| O=C(Nc1ccc(F)cc1)c1ccc(SCc2ccccc2-c2cccs2)nc1 | > 5 µM | – |
| O=C(Nc1ccc(-c2nn[nH]n2)cc1)c1ccc(SCc2ccccc2B(O)O)nc1 | > 10 µM | – |
| O=C(Nc1ccc(F)cc1)c1ccc(SCC2CCN(C(=O)OCc3ccccc3)CC2)nc1 | > 10 µM | – |
| Cc1nn(-c2ccccc2)nc1CSc1ccc(C(=O)Nc2ccc(F)cc2)cn1 | > 5 µM | – |
| CCOP(=O)(CSc1ccc(C(=O)Nc2ccc(F)cc2)cn1)OCC | > 10 µM | – |
| O=C(Nc1ccc(F)cc1)c1ccc(SCC2CCOCC2)nc1 | > 5 µM | – |

| SMILES | IC50 [1] | other results |
| --- | --- | --- |
| O=C(Nc1ccc(F)cc1)c1ccc(SCc2ccccc2O)nc1 | 0.277 µM | – |
| O=C(Nc1ccc(F)cc1)c1ccc(SCS(=O)(=O)c2ccccc2)nc1 | > 5 µM | – |
| O=C(Nc1ccc(F)cc1)c1ccc(Sc2ccccc2)nc1 | > 10 µM | – |
| Cc1onc(-c2ccccc2)c1CSc1ccc(C(=O)Nc2ccc(F)cc2)cn1 | > 5 µM | – |
| O=C(Nc1ccc(F)cc1)c1ccc(SCc2ccc([N+](=O)[O-])o2)nc1 | > 5 µM | – |
| Cc1nc(-c2ccc(C(F)(F)F)cc2)sc1CSc1ccc(C(=O)Nc2ccc(F)cc2)cn1 | > 10 µM | – |
| Cc1nc(-c2cccc(CSc3ccc(C(=O)Nc4ccc(F)cc4)cn3)c2)no1 | > 10 µM | – |
| Cc1cc(CSc2ccc(C(=O)Nc3ccc(F)cc3)cn2)no1 | > 5 µM | – |
| O=C(Nc1ccc(F)cc1)c1ccc(SCc2ccc([N+](=O)[O-])cc2)nc1 | > 5 µM | – |
| COC(=O)c1cccc(CSc2ccc(C(=O)Nc3ccc(F)cc3)cn2)c1 | > 5 µM | – |
| O=C(Nc1ccc(F)cc1)c1ccc(SCc2ccc(C(F)(F)F)o2)nc1 | > 5 µM | – |
| COC(=O)c1ccc(CSc2ccc(C(=O)Nc3ccc(F)cc3)cn2)cc1 | > 10 µM | – |
| Cc1noc(-c2ccccc2)c1CSc1ccc(C(=O)Nc2ccc(F)cc2)cn1 | > 10 µM | – |
| O=C(O)c1ccc(CSc2ccc(C(=O)Nc3ccc(F)cc3)cn2)cc1 | > 10 µM | – |
| O=C(Nc1ccc(F)cc1)c1ccc(SCc2ccc(OC(F)(F)F)cc2)nc1 | > 10 µM | – |
| Cc1cccc(CSc2ccc(C(=O)Nc3ccc(F)cc3)cn2)c1F | > 10 µM | – |
| O=C(Nc1ccc(F)cc1)c1ccc(SCc2ccc(-n3cncn3)cc2)nc1 | > 10 µM | – |
| O=C(Nc1ccc(F)cc1)c1ccc(SCc2ccccc2B(O)O)nc1 | – | inhibition [2]: Active; inhibition [3]: Active; IC50 [4]: 0.21 µM; IC50 [5]: > 5 µM; Activity [6]: inactive; inhibition [7]: inactive; IC50 [8]: > 5 µM; IC50 [9]: 0.06 µM; IC50 [10]: 0.036 µM; IC50 [11]: 0.88 µM; inhibition (Mus musculus): Active; IC50 (fMet-Leu-Phe receptor): > 5 µM |
| Cc1n[nH]c(C)c1CCSc1ccc(C(=O)Nc2ccc(F)cc2)cn1 | > 5 µM | – |
| O=C(Nc1ccc(F)cc1)c1ccc(SC[N+](=O)[O-])nc1 | > 10 µM | – |
